SR-BI DiI-HDL act: activators of SR-BI mediated HDL lipid uptake; CHO ldlA[mSR-BI] cells, DiI-HDL uptake fluorescence, 3 h; 100 = double the neutral-control signal; activation, % at 12.5 µM; 320,000 compounds, 0.096% hits; AID 504775;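 active = mean replicate activation of at least 60% and every replicate at or above 60%; inconclusive = mean or all-replicate condition met, but not both; inactive = mean below 60% and not all replicates reaching 60%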
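Material: SR-BI-overexpressing, LDLR-lacking CHO cells; schedule: compound exposure 3 h, 37 °C; reagent: DiI-labelled HDL at 10 µg/mL final; technique: bottom-read fluorescence, 550/595 nm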
SR-BI DiI inh: inhibitors of mouse SR-BI mediated HDL lipid uptake | Q61009 | ldlA[mSR-BI] CHO cells, DiI-HDL uptake fluorescence, 3 h | inhibition, % at 12.5 µM | 320,000 compounds, 0.96% hits | AID 488896;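 active = mean replicate inhibition of at least 70% and a set share of replicates each scoring 70 or more; inconclusive = meets just one of the two criteria; inactive = fails both criteria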
Target sequence (Q61009 whole entry, looked up): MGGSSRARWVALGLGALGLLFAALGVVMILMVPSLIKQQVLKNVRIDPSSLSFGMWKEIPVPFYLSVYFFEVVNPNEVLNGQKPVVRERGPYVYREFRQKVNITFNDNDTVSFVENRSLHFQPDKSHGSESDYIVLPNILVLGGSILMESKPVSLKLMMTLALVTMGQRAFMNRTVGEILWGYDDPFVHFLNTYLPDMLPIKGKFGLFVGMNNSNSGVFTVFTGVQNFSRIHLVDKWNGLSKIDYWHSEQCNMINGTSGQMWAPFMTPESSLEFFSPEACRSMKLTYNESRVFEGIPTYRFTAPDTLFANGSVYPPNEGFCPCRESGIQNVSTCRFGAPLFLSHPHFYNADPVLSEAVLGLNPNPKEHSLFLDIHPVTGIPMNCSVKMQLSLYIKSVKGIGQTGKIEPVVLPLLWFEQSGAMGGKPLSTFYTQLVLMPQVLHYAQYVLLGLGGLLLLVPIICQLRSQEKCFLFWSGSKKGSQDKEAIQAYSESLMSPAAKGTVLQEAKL
Glyco luc inh: N-linked glycosylation inhibition. D54 ERlucT glycosylation luciferase reporter, 24 h; percent of 100 nM tunicamycin response. reporter increase, % at 12.5 µM. 360,000 compounds, 0.23% hits. AID 588692;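 active = mean luciferase reporter signal, scaled so untreated is 0 and the glycosylation-blocking control 100, at or above a set limit in every replicate; inconclusive = mean reaches the limit but not every replicate does; inactive = mean below the limit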;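 also: luciferase carries N-glycosylation sites so blocking glycosylation raises the light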
PglD inh: PglD (C. jejuni) enzyme inhibition; inhibition, % at 12.5 µM; 360,000 compounds, 0.098% hits; purified PglD enzyme, DTNB colorimetric CoA detection; in the data active = inhibition above about 16%, passing the limit was not always enough; inconclusive = no clear call, values can overlap the other calls
Rtt109 HAT inh: C. albicans Rtt109 histone acetyltransferase inhibition | purified Rtt109/Vps75, ThioGlo CoA-SH fluorescence, 4 h | inhibition, % at 34.9 µM | 330,000 compounds, 0.16% hits;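 active = inhibition of at least 50% in every replicate; inconclusive = best replicate reaches 50% inhibition but some replicates fall short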
Env fusion inh: inhibitors of HIV Env-mediated cell fusion. HeLa-JRFL Env/CEM21 cell fusion, luciferase. inhibition, % at 12.3 µM. 360,000 compounds, 1.1% hits. AID 651610;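 active = mean replicate inhibition score of at least 50 and every replicate individually at or above 50; inconclusive = only one of the two criteria met; inactive = mean below 50 and not all replicates reaching 50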
Numbers stand for hits; - = inactive; ? = inconclusive; . = no result shown; [ ] = another dose, or the depositor's remark. Shown are actives, neighbours in structure and some others; about 1.9% of the full set was active somewhere.

SMILES | SR-BI DiI-HDL act | SR-BI DiI inh | Glyco luc inh | PglD inh | Rtt109 HAT inh | Env fusion inh
COc1cccc(CNC(=O)C[C@@H]2C=C[C@@H](NC(=O)C3CCC3)[C@H](CO)O2)c1 | . | . | . | . | . | -
O=C(Nc1ccc(NC(=O)c2cc3ccccc3o2)cc1)c1ccc2c(c1)OCCO2 | - | 73.2 | - | . | - | -
CCCCCCCCCCCCCCCCn1cc[n+](C)c1 | - | - | - | . | 95 | 128
Cc1cccc2c(N)c3c(nc12)N(C)CC3 | - | - | 30 | - | - | -
O=C(c1ccccc1)N1N=C(C(F)(F)F)CC1(O)c1ccccc1O (centres undefined) | - | - | - | - | - | 57.7
O=C(Nc1cccc(F)c1)N[C@@H]1CC[C@@H](CCNS(=O)(=O)c2cccc(Cl)c2)O[C@H]1CO | . | . | . | - | . | -
Cc1ccc(S(=O)(=O)N(C)C[C@@H]2OCCCC[C@H](C)Oc3ccc(NC(=O)C4CCCCC4)cc3C(=O)N([C@H](C)CO)C[C@H]2C)cc1 | . | . | . | - | . | -
CCCCCCOC(=O)C[N+](C)(C)CCOC1CC2CCC1(C)C2(C)C (centres undefined) | - | - | - | - | - | -
O=C(NC1Cc2ccccc2C1)[C@H]1[C@H](CO)[C@H]2Cn3c(ccc(C4=CCCCC4)c3=O)[C@@H]1N2 | . | . | . | - | . | .
Cc1nn(C)c(C)c1CN(C)S(=O)(=O)c1ccc(F)cc1 | . | . | - | - | - | .
O=C1[C@H]2[C@@H](c3ccc(F)cc3)N3C(=O)N(c4cccc(Br)c4)C(=O)[C@@]3(Cc3ccc(Cl)cc3)[C@H]2C(=O)N1C1CCCCC1 | - | - | - | - | - | 59
COc1cccc(Nc2nc(CN)cs2)n1 | . | . | - | - | . | 57.1
O=C1c2cccc3cccc(c23)C(=O)N1CCN1CCN(C(=S)Nc2ccc(Cl)cc2)CC1 | - | - | - | - | - | -
Cc1csc(NC(=O)CSc2nsc(SCC(=O)Nc3nc(C)cs3)c2C#N)n1 | - | - | - | - | - | -
COC(=O)C1(C(=O)OC)C[C@H](c2ccc(OC)cc2)N(Cc2ccccc2OC)[C@@H]1c1ccccc1 | . | . | . | . | . | 85
Cc1noc(C)c1NC(=O)Nc1ccc2c(c1)C(=O)N([C@H](C)CO)C[C@@H](C)[C@@H](CN(C)S(=O)(=O)c1ccccc1)O2 | . | . | . | . | . | -
N#Cc1cc(C(=O)c2cc(Cl)ccc2O)cn(-c2ccccc2)c1=O | 76 | - | - | . | - | -
CO[C@H]1CN(C)C(=O)c2cc(NC(=O)C3CC3)ccc2OC[C@@H](C)N(C(=O)C2CCOCC2)C[C@H]1C | . | . | . | . | . | -
Cc1noc(C)c1S(=O)(=O)N(C)C[C@@H]1Oc2ccc(NC(=O)Nc3cccc4ccccc34)cc2CC(=O)N([C@H](C)CO)C[C@H]1C | . | . | . | - | . | -
COCC#Cc1ccc([C@@H]2[C@@H](CO)N3CCCCN(Cc4cncnc4)C[C@@H]23)cc1 | . | . | . | - | . | .
COc1ccc(CCNc2ccc(N3C(=O)CC(C)C3=O)cc2[N+](=O)[O-])cc1OC (centres undefined) | - | - | - | - | - | 68
CCCCOc1ccc(C2C(C(=O)c3ccc(C)o3)=C(O)C(=O)N2Cc2ccco2)cc1 (centres undefined) | - | - | - | - | 56 | -
Cc1cccc(S(=O)(=O)N2CC[C@H]3[C@@H](CO)N(C)c4ccc(-c5ccccc5F)cc4[C@H]32)c1 | . | . | . | - | . | .
COc1cc(-c2cc3nc(NCCc4ccncc4)ccn3n2)cc(OC)c1OC | . | . | 28 | - | . | -
CC(C)NC(=O)N(C)C[C@H]1Oc2ccc(NC(=O)Nc3ccc(F)cc3)cc2CC(=O)N([C@@H](C)CO)C[C@H]1C | . | . | . | - | . | -
SMILES | SR-BI DiI-HDL act | SR-BI DiI inh | Glyco luc inh | PglD inh | Rtt109 HAT inh | Env fusion inh
COc1cc(C(=O)OCCN2CCOCC2)cc(OC)c1OC | - | - | - | - | - | .
COc1cc2ccccc2cc1C(=O)N/N=C/c1cccs1 | . | . | 35 | - | . | -
CN(Cc1ccccc1)C(=O)c1cccc(NC(=O)Cc2ccc(NC(=O)C3CCCN(C(=O)C4CCCCC4)C3)cc2)c1 (centres undefined) | - | 75 | - | - | - | -
O=C(O)COc1ccc(/C=N/NC(=O)c2cn(-c3ccccc3)nc2-c2ccccc2)cc1 | - | - | - | - | - | -
CCOC(=O)c1sc(NCc2ccco2)c(-c2nc3ccccc3s2)c1N | - | 88 | - | - | - | .
C[C@@H]1CN([C@@H](C)CO)C(=O)Cc2cc(NC(=O)c3ccncc3)ccc2O[C@H]1CN(C)Cc1ccc(Cl)c(Cl)c1 | . | . | . | - | . | 72.7[16.7 µM]
